Source: ChEMBL document CHEMBL1833924, “HLE-inhibitory alkaloids with a polyketide skeleton from the marine-derived fungus Coniothyrium cereale” (J Nat Prod, 2011)
Active and inactive are the calls of the source. No cut-off for these calls is given here.

What was measured:
Staphylococcus aureus [1] = test: Antibacterial activity against Staphylococcus aureus at 20 uL after 24 hrs by agar diffusion assay; format: functional, organism-based
Mycolicibacterium phlei [2] = test: Antibacterial activity against Mycobacterium phlei at 20 uL after 24 hrs by agar diffusion assay; format: functional, organism-based
Acetylcholinesterase = Acetylcholinesterase (Electrophorus electricus, UniProt O42275); test: Inhibition of electric eel AChE
Papain = biological target: T1, Papain (Carica papaya, UniProt P00784); test: Inhibition of Carica papaya papain
T1 sequence (P00784 whole entry): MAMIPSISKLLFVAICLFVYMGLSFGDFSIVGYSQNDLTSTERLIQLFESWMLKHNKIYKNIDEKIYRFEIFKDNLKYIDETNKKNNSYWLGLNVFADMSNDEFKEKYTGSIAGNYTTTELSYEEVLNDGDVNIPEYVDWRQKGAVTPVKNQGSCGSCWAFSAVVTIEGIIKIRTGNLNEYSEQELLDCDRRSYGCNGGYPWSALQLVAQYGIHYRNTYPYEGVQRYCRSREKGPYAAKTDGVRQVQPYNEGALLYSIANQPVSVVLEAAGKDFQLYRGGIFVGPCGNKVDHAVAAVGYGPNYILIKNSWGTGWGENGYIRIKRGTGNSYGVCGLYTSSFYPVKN

L929 [3] = test: Cytotoxicity against mouse L929 cells at 60 uL after 5 days by MTT assay; format: cell-based; conditions: l929, 120 h
Prothrombin = Prothrombin (Homo sapiens, UniProt P00734); test: Inhibition of human thrombin
[4] = Inhibition of bovine Chymotrypsin; set-up: species or system Bos taurus
Neutrophil elastase = biological target: T2, Neutrophil elastase (Homo sapiens, UniProt P08246); test: Inhibition of human leukocyte elastase using MeOSuc-Ala-Ala-Pro-Val-para-nitroanilide chromogenic substrate after 10 mins spectrophotometrically
T2 sequence (P08246 whole entry): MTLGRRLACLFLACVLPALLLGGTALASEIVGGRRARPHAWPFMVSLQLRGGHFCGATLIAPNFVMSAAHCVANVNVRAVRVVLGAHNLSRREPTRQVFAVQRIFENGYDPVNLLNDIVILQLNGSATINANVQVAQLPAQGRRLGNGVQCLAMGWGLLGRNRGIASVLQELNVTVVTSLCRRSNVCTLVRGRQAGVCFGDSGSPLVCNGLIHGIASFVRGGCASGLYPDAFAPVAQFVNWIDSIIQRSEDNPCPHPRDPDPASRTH
Method in brief: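 Human leukocyte elastase enzyme inhibition assay; IC50 (μM) determined and reported as mean ± spread.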

[5] = Inhibition of porcine cholesterol esterase; set-up: species or system Sus scrofa
Escherichia coli [6] = test: Antibacterial activity against Escherichia coli at 20 ug/disk after 24 hrs by agar diffusion assay
[7] = Inhibition of bovine trypsin; set-up: species or system Bos taurus
Staphylococcus aureus [8] = test: Antibacterial activity against Staphylococcus aureus assessed as zone of inhibition at 20 ug/disk after 24 hrs by agar diffusion assay; format: functional; conditions: read-out: DIZ
Method in brief: (§1)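 Paper discs loaded at 20 μg/disk were placed on agar seeded with each bacterium (Mycobacterium phlei, Staphylococcus aureus or Escherichia coli). Read-out was the diameter of the inhibition zone, recorded in mm.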

Mycolicibacterium phlei [9] = test: Antibacterial activity against Mycobacterium phlei assessed as zone of inhibition at 20 ug/disk after 24 hrs by agar diffusion assay; format: functional; conditions: read-out: DIZ; method in brief: as §1
Escherichia coli [10] = test: Antibacterial activity against Escherichia coli assessed as zone of inhibition at 20 ug/disk after 24 hrs by agar diffusion assay; format: functional; conditions: read-out: DIZ; method in brief: as §1
L929 [11] = test: Cytotoxicity against mouse L929 cells after 5 days by MTT assay; format: cell-based; conditions: L929, 120 h
Method in brief: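 MTT viability assay run on mouse fibroblast cells; result expressed as IC50 (μM).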

Sequence of Acetylcholinesterase (O42275 whole entry): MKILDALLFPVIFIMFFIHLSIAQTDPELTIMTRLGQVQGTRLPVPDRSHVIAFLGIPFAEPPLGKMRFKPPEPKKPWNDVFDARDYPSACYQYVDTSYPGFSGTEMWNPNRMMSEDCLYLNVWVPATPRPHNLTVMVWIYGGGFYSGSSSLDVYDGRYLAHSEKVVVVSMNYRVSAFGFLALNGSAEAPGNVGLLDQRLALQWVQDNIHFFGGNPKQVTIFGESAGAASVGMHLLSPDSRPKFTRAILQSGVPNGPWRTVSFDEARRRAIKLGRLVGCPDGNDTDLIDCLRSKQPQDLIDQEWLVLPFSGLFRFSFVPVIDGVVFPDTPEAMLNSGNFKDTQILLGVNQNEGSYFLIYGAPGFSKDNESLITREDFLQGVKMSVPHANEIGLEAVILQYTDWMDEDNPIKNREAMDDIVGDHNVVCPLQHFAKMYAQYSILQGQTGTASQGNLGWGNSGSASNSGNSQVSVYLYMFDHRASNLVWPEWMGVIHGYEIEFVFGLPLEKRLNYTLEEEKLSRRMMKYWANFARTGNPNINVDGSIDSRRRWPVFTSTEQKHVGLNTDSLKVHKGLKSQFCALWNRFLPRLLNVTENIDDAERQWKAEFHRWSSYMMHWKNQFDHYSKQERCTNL

Structure (SMILES) | Activity (Staphylococcus aureus [1]) | Activity (Mycolicibacterium phlei [2]) | IC50 (Acetylcholinesterase) [µM] | IC50 (Papain) [µM] | Activity (L929 [3]) | IC50 (Prothrombin) [µM] | IC50 [4] [µM] | IC50 (Neutrophil elastase) [µM] | IC50 [5] [µM] | Activity (Escherichia coli [6]) | IC50 [7] [µM] | zone of inhibition at 20 µg/disc (Staphylococcus aureus [8]) [mm] | zone of inhibition at 20 µg/disc (Mycolicibacterium phlei [9]) [mm] | zone of inhibition at 20 µg/disc (Escherichia coli [10]) [mm] | IC50 (L929 [11]) [µM]
C[C@@H]1OC2=C(C(=O)C(=N)c3c(O)c(O)cc(C=O)c32)C1(C)C | inactive | inactive | > 50 | > 50 | Non-toxic | > 50 | > 50 | 3.01 | > 50 | inactive | > 50 | – | – | – | –
Cc1cc(O)c2c3c(c(O)c4c(c13)O[C@@H](C)C4(C)C)NC2=O | inactive | inactive | > 50 | > 50 | Non-toxic | > 50 | > 50 | 9.28 | > 50 | inactive | > 50 | – | – | – | –
Cc1cc(O)cc2c1C1=C(C(=O)C2=O)C(C)(C)[C@H](C)O1 | – | – | > 50 | > 50 | – | > 50 | > 50 | > 20 | > 50 | – | > 50 | 14 | 18 | 12 | 7.5
